Measurements: ChEMBL document CHEMBL1136701, “Design, synthesis and biological activity of beta-carboline-based type-5 phosphodiesterase inhibitors” (Bioorg Med Chem Lett, 2003)

Assays:
[1] = target: Dual 3',5'-cyclic-AMP and -GMP phosphodiesterase 11A (Homo sapiens, UniProt Q9HCR9); assay: Inhibitory activity against phosphodiesterase 11 (PDE11) obtained from recombinant Sf9 expression
Method in brief: (§1)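 Scintillation proximity assay: fixed enzyme amount with varying inhibitor concentrations; substrate cGMP (3:1 unlabelled to [³H]-labelled) at about 1/3 Km, so that IC50 ≈ Ki. Buffer 20 mM Tris–HCl pH 7.4, 5 mM MgCl2, BSA. Reactions started with enzyme, run 30–60 min at 30 °C, stopped with yttrium silicate SPA beads. Counts converted to % of uninhibited control; IC50 from curve fit.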

Phosphodiesterase 6 = assay: Inhibitory activity against phosphodiesterase 6 (PDE6) obtained from canine or bovine retina; type: protein assay; method in brief: as §1
[2] = Relative inhibition of PDE11 and PDE5
[3] = target: T1, cGMP-specific 3',5'-cyclic phosphodiesterase (Homo sapiens, UniProt O76074); assay: Inhibitory activity against phosphodiesterase 5 (PDE5) obtained from human corpus cavernosum tissue; method in brief: as §1
[4] = target: T1, cGMP-specific 3',5'-cyclic phosphodiesterase; assay: Selectivity ratio of the compound against PDE6 to that of PED5
[5] = Relative inhibitoin of PDE11 and PDE5

Sequence of Dual 3',5'-cyclic-AMP and -GMP phosphodiesterase 11A (Q9HCR9 whole entry): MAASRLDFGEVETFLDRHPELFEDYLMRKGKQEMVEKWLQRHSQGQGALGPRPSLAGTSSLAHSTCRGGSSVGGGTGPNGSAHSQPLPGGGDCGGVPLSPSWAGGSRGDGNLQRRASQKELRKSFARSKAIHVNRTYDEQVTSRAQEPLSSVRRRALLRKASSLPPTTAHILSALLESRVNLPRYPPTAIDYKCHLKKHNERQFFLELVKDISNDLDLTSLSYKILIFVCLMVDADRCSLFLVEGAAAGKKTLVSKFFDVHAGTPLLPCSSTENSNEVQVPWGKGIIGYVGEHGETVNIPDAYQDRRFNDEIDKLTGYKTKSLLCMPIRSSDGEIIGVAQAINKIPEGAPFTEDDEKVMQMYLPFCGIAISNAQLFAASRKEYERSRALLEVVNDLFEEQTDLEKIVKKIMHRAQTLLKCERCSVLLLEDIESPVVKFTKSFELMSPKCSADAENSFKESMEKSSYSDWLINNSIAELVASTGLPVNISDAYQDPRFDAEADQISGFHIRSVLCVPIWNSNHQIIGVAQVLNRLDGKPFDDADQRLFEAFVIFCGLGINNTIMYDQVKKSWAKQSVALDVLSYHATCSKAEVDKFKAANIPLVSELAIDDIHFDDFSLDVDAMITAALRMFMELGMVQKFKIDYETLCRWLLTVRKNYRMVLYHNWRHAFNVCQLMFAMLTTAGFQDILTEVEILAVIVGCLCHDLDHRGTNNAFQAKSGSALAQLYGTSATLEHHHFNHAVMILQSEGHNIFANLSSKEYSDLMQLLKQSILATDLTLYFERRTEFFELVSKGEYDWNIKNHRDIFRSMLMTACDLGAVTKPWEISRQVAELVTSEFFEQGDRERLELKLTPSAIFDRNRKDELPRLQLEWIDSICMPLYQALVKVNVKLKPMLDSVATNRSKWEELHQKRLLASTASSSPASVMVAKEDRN

IC50 [1] [nM] | IC50 (Phosphodiesterase 6) [nM] | Selectivity ratio [2] | IC50 [3] [nM] | Selectivity ratio [4] | Selectivity ratio [5] | SMILES
48 | 1601 | 5.7 | 8.4 | 189 |  | NC(=O)CCN1CC[C@@H](N2CC(=O)N3[C@H](c4ccc5c(c4)OCO5)c4[nH]c5ccccc5c4C[C@@H]3C2=O)C1
4.2 | 358 | 2.1 | 2 | 181 |  | O=C1[C@H]2Cc3c([nH]c4ccccc34)[C@@H](c3ccc4c(c3)OCO4)N2C(=O)CN1[C@@H]1CCN(CCc2cnccn2)C1
4.3 | 620 | 1.2 | 3.6 | 172 |  | CCNC(=O)CCN1CC[C@@H](N2CC(=O)N3[C@H](c4ccc5c(c4)OCO5)c4[nH]c5ccccc5c4C[C@@H]3C2=O)C1
 |  | 2 |  | 173 |  | Cn1ccnc1CCN1CC[C@@H](N2CC(=O)N3[C@H](c4ccc5c(c4)OCO5)c4[nH]c5ccccc5c4C[C@@H]3C2=O)C1 (stereo in doubt; form 2) [listing 1 of 2 here]
2.01 | 226 | 1.4 | 1.5 | 153 |  | O=C1[C@H]2Cc3c([nH]c4ccccc34)[C@@H](c3ccc4c(c3)OCO4)N2C(=O)CN1[C@@H]1CCN(CCc2ccccn2)C1
3.5 | 357 | 2.9 | 1.2 | 300 |  | O=C1[C@H]2Cc3c([nH]c4ccccc34)[C@@H](c3ccc4c(c3)OCO4)N2C(=O)CN1[C@@H]1CCN(CCc2ncc[nH]2)C1
22 | 1340 | 3 | 7.1 | 188 |  | COCCCN1CC[C@@H](N2CC(=O)N3[C@H](c4ccc5c(c4)OCO5)c4[nH]c5ccccc5c4C[C@@H]3C2=O)C1
 |  | 3 | 4 |  |  | C=CCCN1CC[C@@H](N2CC(=O)N3[C@H](c4ccc5c(c4)OCO5)c4[nH]c5ccccc5c4C[C@@H]3C2=O)C1
43 | 2660 | 2.7 | 15.7 | 169 |  | O=C1[C@H]2Cc3c([nH]c4ccccc34)[C@@H](c3ccc4c(c3)OCO4)N2C(=O)CN1[C@@H]1CCN(CCC2CC2)C1
2.2 | 494 |  | 0.8 |  |  | Cn1ccnc1CCN1CC[C@@H](N2CC(=O)N3[C@H](c4ccc5c(c4)OCO5)c4[nH]c5ccccc5c4C[C@@H]3C2=O)C1 (stereo in doubt; form 1) [listing 1 of 2 here]
31 | 1770 | 2.3 | 13.2 | 134 |  | CCCCCN1CC[C@@H](N2CC(=O)N3[C@H](c4ccc5c(c4)OCO5)c4[nH]c5ccccc5c4C[C@@H]3C2=O)C1
1.4 | 125 |  | 0.7 |  |  | Cn1ccnc1CCN1CC[C@@H](N2CC(=O)N3[C@H](c4ccc5c(c4)OCO5)c4[nH]c5ccccc5c4C[C@@H]3C2=O)C1 (stereo in doubt; form 2) [listing 2 of 2 here]
4.7 | 807 | 1.9 | 2.5 | 316 |  | CN(C)C(=O)CCN1CC[C@@H](N2CC(=O)N3[C@H](c4ccc5c(c4)OCO5)c4[nH]c5ccccc5c4C[C@@H]3C2=O)C1
2.4 | 271 | 1.3 | 1.9 | 144 |  | O=C1[C@H]2Cc3c([nH]c4ccccc34)[C@@H](c3ccc4c(c3)OCO4)N2C(=O)CN1[C@@H]1CCN(CCc2cccnc2)C1
 |  | 2.6 |  | 640 |  | Cn1ccnc1CCN1CC[C@@H](N2CC(=O)N3[C@H](c4ccc5c(c4)OCO5)c4[nH]c5ccccc5c4C[C@@H]3C2=O)C1 (stereo in doubt; form 1) [listing 2 of 2 here]
 | > 10000 |  | 57 | > 175 |  | CCCN1CC[C@@H](N2CC(=O)N3[C@H](c4ccc5c(c4)OCO5)c4[nH]c5ccccc5c4C[C@@H]3C2=O)C1

The next lines start with the compound.

SMILES | IC50 [1] [nM] | IC50 (Phosphodiesterase 6) [nM] | Selectivity ratio [2] | IC50 [3] [nM] | Selectivity ratio [4] | Selectivity ratio [5]
O=C1[C@H]2Cc3c([nH]c4ccccc34)[C@@H](c3ccc4c(c3)OCO4)N2C(=O)CN1[C@@H]1CCN(Cc2ccccc2)C1 | 5.5 | 249 |  |  |  | 
COc1cccc([C@@H]2c3[nH]c4ccccc4c3C[C@@H]3C(=O)N([C@@H]4CCN(Cc5ccccc5)C4)CC(=O)N23)c1 (stereo in doubt; form 2) [listing 1 of 2 here] | 11.8 |  |  | 15.6 |  | 
CN(C)CC(=O)CN1CC[C@@H](N2CC(=O)N3[C@H](c4ccc5c(c4)OCO5)c4[nH]c5ccccc5c4C[C@@H]3C2=O)C1 | 48 |  | 2.4 | 19.8 |  | 
O=C1[C@H]2Cc3c([nH]c4ccccc34)[C@@H](c3ccc4c(c3)OCO4)N2C(=O)CN1[C@H]1CCN(Cc2ccccc2)C1 | 85 |  |  |  |  | 
O=C(CCN1CC[C@@H](N2CC(=O)N3[C@H](c4ccc5c(c4)OCO5)c4[nH]c5ccccc5c4C[C@@H]3C2=O)C1)N1CCC1 | 4.7 | 846 | 1.2 | 4 | 211 | 
COc1ccc([C@@H]2c3[nH]c4ccccc4c3C[C@@H]3C(=O)N([C@@H]4CCN(Cc5ccccc5)C4)CC(=O)N23)cc1OC | 1000 |  |  | > 1000 |  | 
COc1cccc([C@@H]2c3[nH]c4ccccc4c3C[C@@H]3C(=O)N([C@@H]4CCN(Cc5ccccc5)C4)CC(=O)N23)c1 (stereo in doubt; form 1) [listing 1 of 2 here] | 44 |  |  | 28.6 |  | 
COc1ccc([C@@H]2c3[nH]c4ccccc4c3C[C@@H]3C(=O)N([C@@H]4CCN(Cc5ccccc5)C4)CC(=O)N23)cc1 | 6.7 |  |  | 2.7 |  | 2.5
COc1cccc([C@@H]2c3[nH]c4ccccc4c3C[C@@H]3C(=O)N([C@@H]4CCN(Cc5ccccc5)C4)CC(=O)N23)c1 (stereo in doubt; form 1) [listing 2 of 2 here] |  |  |  |  |  | 1.5
Cc1ccc([C@@H]2c3[nH]c4ccccc4c3C[C@@H]3C(=O)N([C@@H]4CCN(Cc5ccccc5)C4)CC(=O)N23)cc1 | 6.5 |  |  | 12.8 |  | 0.5
CN(C)CCN1CC(=O)N2[C@H](c3ccc4c(c3)OCO4)c3[nH]c4ccccc4c3C[C@@H]2C1=O | 53 | 8224 |  | 134 |  | 
O=C1[C@H]2Cc3c([nH]c4ccccc34)[C@@H](c3ccc(O)nc3)N2C(=O)CN1[C@@H]1CCN(Cc2ccccc2)C1 | 39 |  |  | 127 |  | 0.3
COc1cccc([C@@H]2c3[nH]c4ccccc4c3C[C@@H]3C(=O)N([C@@H]4CCN(Cc5ccccc5)C4)CC(=O)N23)c1 (stereo in doubt; form 2) [listing 2 of 2 here] |  |  |  |  |  | 0.8
O=C1[C@H]2Cc3c([nH]c4ccccc34)[C@@H](c3ccc4c(c3)OCO4)N2C(=O)CN1C1CN(Cc2ccccc2)C1 | 950 |  |  | 164 |  | 
COc1ccc([C@@H]2c3[nH]c4ccccc4c3C[C@@H]3C(=O)N([C@@H]4CCN(Cc5ccccc5)C4)CC(=O)N23)cc1C | 71 |  |  | 132 |  | 0.5
O=C1[C@H]2Cc3c([nH]c4ccccc34)[C@@H](c3ccc4c(c3)OCO4)N2C(=O)CN1C1CCN(Cc2ccccc2)CC1 |  | 1619 |  | 26 |  | 
O=C1[C@H]2Cc3c([nH]c4ccccc34)[C@@H](c3ccc4c(c3)OCO4)N2C(=O)CN1CCN1CCOCC1 |  | 2966 |  | 56 |  | 
